Unmarked numbers belong to inactive results.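 The calls were made as follows: active = growth inhibition above 25% in both replicates, a cutoff set 3 SD above the mean; inconclusive = above 25% in only one replicate; inactive = the rest.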

A short description of the assay: OD615 S. cerevisiae growth inhibition, permissive medium, pilot counter-assay, permissive growth control for S. cerevisiae lifespan shortening project (AID 705). The following applies: OD615, 24 h, at 10 µM, stronger effect = higher value. An outline of the steps: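 System – S. cerevisiae with engineered DeaD lifespan system · Buffer or medium – SC raffinose/galactose permissive medium · Schedule – cells pre-grown 4 h, then 24 h compound exposure, 30 °C humidified · Technique – culture turbidity as optical density at 615 nm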
Turning to `Cc1cccc(NC(=O)c2cccnc2)c1`, the growth inhibition is -3.06%.

As for `O=C(CCCOc1ccccc1)Nc1ccc2c(c1)OCCO2`, the growth inhibition was 1.88%.

Consider `C=CCn1c(C(C)NC(=O)COC)nc2ccccc21` (stereo not given), for which the growth inhibition was -2.42%.

On to `CCCC(=O)N1CCN(c2ccc(C(=O)c3ccc(OC)c(Br)c3)cc2F)CC1`, for which the growth inhibition was -14.6%.

Consider `CC(C)Cc1cc(C(=O)Nc2ccc(F)cc2F)no1`, for which the growth inhibition was -18.9%.

In the case of `CN1CCN(CCNC(=O)c2cc3c(=O)n(C)c4ccccc4c3n2C)CC1`, the growth inhibition was -12.9%.

Turning to `Cn1nc(-c2ccc(Cl)cc2)c2cc(C(=O)NCCCN3CCCC3)sc21`, the growth inhibition is -5.71%.

`CCOC(=O)c1c(C)oc2cc(Br)c(OC(C)C(=O)OCC)cc12` (stereo not given): the growth inhibition was -10.4%.

On to `O=C(C1CC1)N1CCc2cc(Br)cc(S(=O)(=O)NCc3ccc4c(c3)OCO4)c21`, for which the growth inhibition was -4.48%.

In the case of `COc1ccc(OC)c(NC2c3ccccc3C(=O)N2Cc2ccc3c(c2)OCO3)c1` (stereo not given), the growth inhibition was -0.33%.

On to `CC1CCN(S(=O)(=O)c2ccc3c(c2)oc(=O)n3CC(=O)NCc2ccc3c(c2)OCO3)CC1`, for which the growth inhibition is -1.64%.

For `COc1cccc(-n2nnc3c(=O)n(Cc4cccc(C)c4)cnc32)c1`, the growth inhibition was -8.22%.

Regarding `CCc1cc2c(NCC3CCCO3)ncnc2s1` (stereo not given), the growth inhibition was 2.17%.

Consider `Cc1ccc(-n2nc3ccc(N)cc3n2)cc1`, for which the growth inhibition is -12.9%.

On to `COc1ccc(N2C(=O)C3CCCN3C2c2ccc(Cl)cc2)cc1` (stereo not given), for which the growth inhibition is -6.21%.

Take `CCOC(=O)c1ccc(NCn2c(=O)oc3ccccc32)cc1`: the growth inhibition is -8.51%.

Take `Cc1cccc(-n2ncc3c(N4CCC(C)CC4)ncnc32)c1`: the growth inhibition was -5.82%.

As to `CCOC(=O)c1ccc(N2C(=O)C3ON(c4ccccc4)C(c4ccco4)C3C2=O)cc1` (stereo not given), the growth inhibition is -17.9%.

Regarding `O=C(C1COc2ccccc2O1)N1CCn2c(nc3ccccc32)C1` (stereo not given), the growth inhibition is -13.1%.

Take `CN(CC(=O)N1CC=C(c2ccccc2)CC1)S(=O)(=O)c1ccc2c(c1)c(=O)n(C)c(=O)n2C`: the growth inhibition is -1.64%.

For the molecule `CSC1=NCCN1C(=O)COc1ccccc1`, the growth inhibition is 5.44%.

For `CC(C)NC(=O)c1ccc(CS(=O)(=O)c2ccc(Br)cc2)o1`, the growth inhibition was 4.63%.

Turning to `Cc1ccc(-n2ncc3c(=O)[nH]c(SCC(=O)N4CCCC4)nc32)cc1C`, the growth inhibition was -6.01%.

Turning to `O=c1[nH]c(NC2CCCCC2)nnc1Cc1ccccc1`, the growth inhibition was -10%.

For the molecule `COc1ccc(N2CCN(Cc3nc4c(c(=O)[nH]c(=O)n4C)n3Cc3cccc(Cl)c3)CC2)cc1`, the growth inhibition was -9.21%.

For `Cc1nc2scc(-c3cccs3)c2c(=O)o1`, the growth inhibition was -24%.

With `CCC1Oc2nc(SC)nnc2-c2ccccc2N1C(=O)c1ccccc1` (stereo not given), the growth inhibition was -2.41%.

Take `O=C(CSc1nc2ccccc2c(=O)n1-c1ccccc1)N1CCN(CCO)CC1`: the growth inhibition was -8.67%.

In the case of `O=c1oc(-c2cccnc2)nc2ccccc12`, the growth inhibition was -8.07%.

For the molecule `CN(C)CCNC(=O)c1cc2c(=O)n(C)c3ccccc3c2n1C`, the growth inhibition was 0.095%.

For `CNC(=O)c1c(NC(=O)c2ccc(S(=O)(=O)N3CCOCC3)cc2)sc2c1CCC2`, the growth inhibition is -0.09%.

With `O=C1c2ccccc2CCC1C(O)c1ccccn1` (stereo not given), the growth inhibition was -8.87%.

`CCCCCSc1nc2c(c(=O)[nH]c(=O)n2C)n1CC`: the growth inhibition is -13.1%.

In the case of `COC(=O)c1cc(NC(=O)c2nccnc2C(=O)O)cc(C(=O)OC)c1`, the growth inhibition is -10.9%.

Regarding `O=C(CC1Sc2ccccc2NC1=O)Nc1cccc(C(=O)O)c1` (stereo not given), the growth inhibition is 0.01%.

With `Cc1cccc(NC(=O)COc2ccc(Br)cc2C)n1`, the growth inhibition was -4.42%.

Take `COc1cc(C(=O)Nc2ccc(N(C)C)cc2)cc(OC)c1OC`: the growth inhibition is -13.9%.

In the case of `CC1Cc2nc(SCC(=O)NCc3ccco3)n(-c3ccccc3)c(=O)c2S1` (stereo not given), the growth inhibition is -6.6%.

For `O=C(Nc1cccc(Br)c1)c1cc2ccccc2o1`, the growth inhibition is -5.65%.

Turning to `CCOCCCNC(=O)C(NC(=O)CNC(C)=O)c1ccc(Cl)cc1` (stereo not given), the growth inhibition is -10.1%.

These data come from PubChem BioAssay.
